Results on 15 molecules are retold here after publication PMC3763817 (Chemistry & biology, 2013).

Square brackets hold non-standard residues; d marks the D form. Ends that are not written are not given here. Peptide text beside a SMILES is read from it. * marks the point of attachment. Biotin = O=C1N[C@H]2[C@H](CS[C@H]2CCCCC(=O)*)N1; lc = a hydrocarbon chain of 6 methylene groups; Abu = CC[C@H](N)C(=O)O; Dap = NC[C@H](N)C(=O)O; Acryloyl = C=CC(=O)*

Data set [1] deals with substrate-binding domain of Siah. The note with it: ref House et al., 2003, 2006; cited from earlier work.
The target of data set [2] is T1, his6-Siah1 (aa 81-282) (Homo sapiens, UniProt Q8IUQ4).
T1 sequence (Q8IUQ4 81-282): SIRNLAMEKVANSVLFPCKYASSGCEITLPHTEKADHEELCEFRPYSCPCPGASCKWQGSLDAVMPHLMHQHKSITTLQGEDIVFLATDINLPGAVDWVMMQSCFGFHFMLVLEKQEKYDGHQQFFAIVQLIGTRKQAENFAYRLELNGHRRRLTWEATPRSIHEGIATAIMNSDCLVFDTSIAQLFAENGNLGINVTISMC
Description: DELFIA displacement of biotin-PHYL, wild type Siah. Format: binding.

Data set [3] addresses T2, his6-Siah1 T156C (aa 81-282) (Homo sapiens, UniProt Q8IUQ4, T156C).
T2 sequence (Q8IUQ4 81-282 T156C): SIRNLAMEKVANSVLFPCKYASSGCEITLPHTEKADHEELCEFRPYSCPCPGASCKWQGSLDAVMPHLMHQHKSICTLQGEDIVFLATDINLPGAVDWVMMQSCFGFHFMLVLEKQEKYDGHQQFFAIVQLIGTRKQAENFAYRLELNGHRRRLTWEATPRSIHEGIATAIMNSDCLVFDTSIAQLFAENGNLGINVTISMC
Description: DELFIA displacement of biotin-PHYL, mutant T156C Siah. In kind it is binding.

The subject of data set [4] is wt Siah1. The data set is described as follows: MALDI-TOF MS of covalent modification, wt Siah1. Format: binding. The note with it: protein incubated with peptide in 0.5x PBS (Figures 2e, 3d). In a few lines:
(§1)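 Siah1 residues 81-282 (wild type or T156C mutant) from pET15b expression, incubated with peptide in 0.5x PBS. Equal volumes of sample and sinapic acid matrix (20 mg/ml in 50% acetonitrile-0.1% TFA) were co-crystallised on target and air-dried 5 min. Controls were buffer-only and protein spectra. Peaks were picked by centroid mass find (S/N threshold 5, peak width 40 m/z, 80% height, Top Hat baseline subtraction).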

Data set [5] concerns Siah1 T156C. Description: MALDI-TOF MS of covalent modification, Siah1 T156C. Format: binding. The following applies: protein incubated with peptide in 0.5x PBS (Figure 2d). A digest of the protocol:
as §1

Data set [6] has as its system T156C Siah1. Description: X-ray crystal structure of BI-117C3/T156C Siah1 complex. The following applies: crystal structure at 2.8 Å, judged by refined atomic B-factors. Format: binding. In a few lines:
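Siah1 residues 81–282 with T156C mutation, purified by a published method, mixed with 2-fold excess test peptide at 4 °C for 16–18 h. Doubly peptide-bound dimer isolated by anion exchange. Sitting-drop vapour-diffusion crystals grown over 60–65% MPD, 100 mM N,N-bis(2-hydroxyethyl)glycine pH 9.0. Synchrotron data; molecular replacement using a refined covalent peptide–Siah1 dimer as search model.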

The target in data set [7] is T3, his6-Siah1 (aa 81-282) (UniProt Q8IUQ4 81-282).
T3 sequence (looked up): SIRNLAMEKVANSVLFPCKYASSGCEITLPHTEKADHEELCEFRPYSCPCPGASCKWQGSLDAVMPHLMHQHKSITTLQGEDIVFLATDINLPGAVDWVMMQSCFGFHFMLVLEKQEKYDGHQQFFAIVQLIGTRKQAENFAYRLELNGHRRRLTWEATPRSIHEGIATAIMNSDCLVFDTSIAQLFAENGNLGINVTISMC
Description: DELFIA displacement assay.

In data set [8] the target is T4, his6-Siah1 T156C (aa 81-282) (UniProt Q8IUQ4 81-282, T156C).
T4 sequence (looked up): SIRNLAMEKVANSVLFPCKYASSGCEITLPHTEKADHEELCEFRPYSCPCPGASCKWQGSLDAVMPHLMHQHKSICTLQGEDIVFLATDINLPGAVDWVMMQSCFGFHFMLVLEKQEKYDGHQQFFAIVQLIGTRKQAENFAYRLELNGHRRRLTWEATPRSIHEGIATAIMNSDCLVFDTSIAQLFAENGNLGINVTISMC
Description: DELFIA displacement assay.

The target in data set [9] is T4, his6-Siah1 T156C (aa 81-282). Description: DELFIA displacement assay. This is another data set of the same source.
Data set [10] deals with the molecule itself. Description: crystal structure.

Ac-QQERTKLRPVAMVRPTVRVQPQL-NH2 [PHYL]: the “Affinity for the substrate-binding domain of Siah” value in data set [1] is on record as “low micromolar affinity”. Consider Ac-KLRPVAMVRPTVR-NH2 [BI-107D1], for which the IC50 in data set [2] and in data set [3] was 1000 nM throughout. Regarding `C=CC(=O)NCCCC[C@H](NC(=O)[C@@H]1CCCN1C(=O)[C@H](CCCNC(=N)N)NC(=O)[C@@H](NC(=O)[C@H](CCSC)NC(=O)[C@H](C)NC(=O)[C@@H](NC(=O)[C@@H]1CCCN1C(=O)[C@H](CCCNC(=N)N)NC(=O)[C@H](CC(C)C)NC(=O)[C@H](CCCCN)NC(C)=O)C(C)C)C(C)C)C(=O)N[C@H](C(=O)N[C@@H](CCCNC(=N)N)C(N)=O)C(C)C` [BI-107F7] (Ac-KLRPVAMVRPK(Acryloyl)VR-NH2), the “Covalent modification of wt Siah1 by MALDI-TOF mass spectrometry” value in data set [4] is reported as “confirmed the formation of the covalent complex”.

On to “Ac-RQIKIWFQNRRMKWKKPPPPPPPPPPQQERTKLRPVAMVRPTVRVQPQL-NH2 [PEN-P10-PHYL, reference compound]”, for which, in data set [2], the half-inhibitory concentration (IC50) – broadly, the concentration that gives 50% inhibition – was 1000 nM. Regarding `C=CC(=O)NC[C@H](NC(=O)[C@@H](NC(=O)[C@@H]1CCCN1C(=O)[C@H](CCCNC(=N)N)NC(=O)[C@H](CC(C)C)NC(=O)[C@H](CCCCN)NC(C)=O)C(C)C)C(=O)N[C@@H](CCSC)C(=O)N[C@H](C(=O)N[C@@H](CCCNC(=N)N)C(=O)N1CCC[C@H]1C(=O)N[C@@H](Cc1c[nH]c2ccccc12)C(=O)N[C@H](C(=O)N[C@@H](CCCNC(=N)N)C(N)=O)C(C)C)C(C)C` [BI-117C3] (Ac-KLRPV[Dap](Acryloyl)MVRPWVR-NH2), the “Covalent modification of Siah1 T156C by MALDI-TOF mass spectrometry” value in data set [5] was “expected mass increase”. In data set [4], the “Covalent modification of wt Siah1 by MALDI-TOF mass spectrometry” value is listed as “unable to covalently modify wt Siah1”. For the same molecule, the “Efficiency of covalent thioether bond formation to Cys156” value in [6] is ~ 100%.

B1: PHYL (Ac-QQERTKLRPVAMVRPTVRVQPQL-NH2) (peptide)
peptide: Ac-QQERTKLRPVAMVRPTVRVQPQL-NH2
Molecule B1 gave an IC50 in [7] of 500 nM.

B2: BI-107D1 (Ac-KLRPVAMVRPTVR-NH2) (peptide)
peptide: Ac-KLRPVAMVRPTVR-NH2
B2: the concentration for half-maximal inhibition (IC50) in data set [7] and in data set [8] was 1000 nM in each case.

B3: BI-107F1 (Ac-KLRPVAMVRPWVR-NH2) (peptide)
peptide: Ac-KLRPVAMVRPWVR-NH2
B3: the IC50 in data set [8] was 400 nM. This counts as sub-micromolar.

B4: BI-107E12 (Ac-KLRPVAMVRPMVR-NH2) (peptide)
peptide: Ac-KLRPVAMVRPMVR-NH2
Regarding B4, in data set [8], the IC50 amounted to 900 nM.

B5: biotin-PHYL (biotin-lc-QQERTKLRPVAMVRPTVRVQPQL) (peptide)
peptide: {Biotin-lc}-QQERTKLRPVAMVRPTVRVQPQL
On to B5, for which the binding result in data set [9] was “binds”.

B6: Siah1 81-282 (wild-type) (domain or fragment, UniProt Q8IUQ4 81-282, looked up)
chain: SIRNLAMEKVANSVLFPCKYASSGCEITLPHTEKADHEELCEFRPYSCPCPGASCKWQGSLDAVMPHLMHQHKSITTLQGEDIVFLATDINLPGAVDWVMMQSCFGFHFMLVLEKQEKYDGHQQFFAIVQLIGTRKQAENFAYRLELNGHRRRLTWEATPRSIHEGIATAIMNSDCLVFDTSIAQLFAENGNLGINVTISMC
For B6, the binding result in data set [10] was “binds”.

B7: Siah1 81-282 (T156C mutant), for crystallographic studies (domain or fragment, UniProt Q8IUQ4 81-282, looked up)
chain: SIRNLAMEKVANSVLFPCKYASSGCEITLPHTEKADHEELCEFRPYSCPCPGASCKWQGSLDAVMPHLMHQHKSICTLQGEDIVFLATDINLPGAVDWVMMQSCFGFHFMLVLEKQEKYDGHQQFFAIVQLIGTRKQAENFAYRLELNGHRRRLTWEATPRSIHEGIATAIMNSDCLVFDTSIAQLFAENGNLGINVTISMC
For B7, the binding result in data set [10] was “binds”.

B8: BI-107F7 (Ac-KLRPVAMVRPαVR-NH2) (peptide)
chain: Ac-KLRPVAMVRPK(Acryloyl)VR-NH2
The molecule B8 showed a concentration for half-maximal inhibition (IC50) in data set [7] of 100 nM.

B9: BI-117C3 (Ac-KLRPVδMVRPWVR-NH2) (peptide)
chain: Ac-KLRPV[Dap](Acryloyl)MVRPWVR-NH2
SMILES: C=CC(=O)NC[C@H](NC(=O)[C@@H](NC(=O)[C@@H]1CCCN1C(=O)[C@H](CCCNC(=N)N)NC(=O)[C@H](CC(C)C)NC(=O)[C@H](CCCCN)NC(C)=O)C(C)C)C(=O)N[C@@H](CCSC)C(=O)N[C@H](C(=O)N[C@@H](CCCNC(=N)N)C(=O)N1CCC[C@H]1C(=O)N[C@@H](Cc1c[nH]c2ccccc12)C(=O)N[C@H](C(=O)N[C@@H](CCCNC(=N)N)C(N)=O)C(C)C)C(C)C
For B9, the IC50 in data set [7] is over 100000 nM; in data set [8], 6 nM.

B10: BI-107E1 (Ac-KLRPVεMVRPTVR-NH2) (peptide)
chain: Ac-KLRPV[Abu]MVRPTVR-NH2
In the case of B10, the IC50 in data set [7] and in data set [8] was 2000 nM throughout.
